# Screens: PubChem, The Scripps Research Institute Molecular Screening Center
# TAAR1 antag: human TAAR1 antagonism; Q96RJ0; CHO RD-HGA16 TAAR1, Fluo-8 calcium fluorescence, antagonist; inhibition, % at 3 µM; actives 1.5% (n = 360,000); AID 624466;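 active = inhibition above a per-plate cutoff, the mean inhibition of test compounds on that plate plus 3 SD, cut at about 49% in these data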;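 also: 0% = DMSO plus EC80 beta-PEA response and 100% = DMSO alone without agonist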
# Target sequence (Q96RJ0 whole entry, looked up): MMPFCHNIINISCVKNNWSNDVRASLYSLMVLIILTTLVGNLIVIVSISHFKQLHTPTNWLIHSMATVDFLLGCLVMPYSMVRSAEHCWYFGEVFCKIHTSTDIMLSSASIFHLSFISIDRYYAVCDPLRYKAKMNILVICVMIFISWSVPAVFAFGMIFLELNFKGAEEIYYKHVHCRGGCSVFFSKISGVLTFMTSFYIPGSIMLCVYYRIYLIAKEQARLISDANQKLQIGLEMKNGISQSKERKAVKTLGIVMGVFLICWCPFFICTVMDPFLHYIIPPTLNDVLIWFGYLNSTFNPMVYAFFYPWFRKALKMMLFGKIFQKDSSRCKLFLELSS
#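 Test system – hTAAR1-expressing CHO RD-HGA16 cells, Gα16-coupled · Also added – β-PEA at EC80 concentration, post-compound challenge · Compound – 3 µM, single point · Incubation – dye loading 75 min at 37 °C, then 30 min room temperature · Measured by – Fluo-8 intracellular calcium dye fluorescence, real-time kinetic reads · Benchmarks – vehicle and agonist controls · Replicates – singlicate, one well per test compound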
# OX1R antag-1: blocks the human orexin 1 receptor; O43613; actives 0.43% (n = 330,000); CHO/OX1R cells, Fluo-8 calcium fluorescence, orexin A; inhibition, % at 5 µM;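 active = inhibition above its plate's threshold, mean inhibition of all tested compounds on the plate plus 3 SD, cut at about 37% in these data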;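 also: 0% = orexin A challenge wells and 100% = SB-334867-A antagonist wells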
# GPR7 antag: human neuropeptides B/W receptor 1 antagonism | P48145 | GPR7-expressing cells, fluorescence antagonist assay | inhibition, % at 4.4 µM | actives 1.1% (n = 290,000) | AID 1861; in the data active = inhibition above about 16%, passing the limit was not always enough;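 also: cells stimulated with the agonist NPW; 0% = agonist with vehicle and 100% = vehicle without agonist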
# Target sequence (P48145 whole entry, looked up): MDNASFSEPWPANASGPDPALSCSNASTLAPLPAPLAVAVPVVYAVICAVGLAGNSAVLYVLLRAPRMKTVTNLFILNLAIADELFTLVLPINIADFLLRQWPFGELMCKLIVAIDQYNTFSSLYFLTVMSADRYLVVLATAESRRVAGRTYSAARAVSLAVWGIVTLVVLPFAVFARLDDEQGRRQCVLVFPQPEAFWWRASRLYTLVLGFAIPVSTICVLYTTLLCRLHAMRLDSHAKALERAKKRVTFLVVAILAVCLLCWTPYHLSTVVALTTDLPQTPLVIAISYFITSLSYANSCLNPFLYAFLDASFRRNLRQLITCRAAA
# TAAR1 ag: agonists of human TAAR1; Q96RJ0; actives 0.99% (n = 360,000); activation, % at 3 µM; CHO RD-HGA16 TAAR1, Fluo-8 calcium fluorescence; vehicle wells 0%, saturating PEA agonist 100%;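 active = activation above the mean activation of all test compounds in the run plus 3 SD, cut at about 38% in these data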
#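 Test system: RD-HGA16 (CHO) cells co-expressing Gα16 and hTAAR1; dosing: one-point dosing at 3 µM (nominal); timing: 17-24 h seeding, 75 min 37 °C dye, 30 min RT; signal: kinetic Fluo-8 calcium fluorescence; read-out basis: % activation relative to PEA EC100 response; controls: DMSO and PEA EC100; replicates: n 1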
# CHO parental Ca: signal in parental CHO cells, OX1R antagonist counter-screen; actives 0.63% (n = 330,000); inhibition, % at 5.6 µM; parental CHO-K1, ATP-induced calcium, Fluo-8 fluorescence;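 active = inhibition above that plate's mean sample inhibition plus 3 SD, cut at about 26% in these data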;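 also: 0% = ATP-challenged DMSO wells and 100% = DMSO wells without ATP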
#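 Test system: untransfected parental CHO cell line; also added: ATP stimulus; dosing: 5.6 µM, single dose; signal: calcium-sensitive Fluo-8 fluorescence; measure: percent inhibition of ATP-evoked calcium rise, normalized to controls; benchmarks: low control ATP plus DMSO, high control DMSO only; replication: one well per compound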
# OX1R antag-2: antagonists of human orexin 1 receptor (OX1R). O43613. OX1R-expressing cells, FRET antagonist read-out. inhibition, % at 6.6 µM. actives 1.8% (n = 330,000); in the data active = inhibition mostly above about 38%, no sharp cut-off; inactive = mostly below about 40%;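 also: 0% = agonist challenge alone and 100% = reference antagonist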
# * = called active by the depositor; . = no result given. Rows were chosen to be rich in hits. Some 4.6% of all compounds tested hit in one or more screens of this group.
SMILES,TAAR1 antag,OX1R antag-1,GPR7 antag,TAAR1 ag,CHO parental Ca,OX1R antag-2
CCC(=O)Nc1ccc(NC(=S)NC(=O)c2oc3ccccc3c2C)cc1,-24.9,-25.3,-9.2,6.3,-5.9,5.3
Cc1nn(-c2ccccc2)c2sc(-c3n[nH]c(=S)o3)cc12,9.0,5.0,2.1,2.5,-13.7,40.9*
COc1ccc(S(=O)(=O)N2CCOC2CNC(=O)C(=O)NCCc2ccc(S(N)(=O)=O)cc2)cc1 (centres undefined),-7.0,-18.4,-3.9,0.0,72.4*,5.2
COc1ccccc1-c1csc(C(O)(c2ccccc2)C(F)(F)F)n1 (centres undefined),9.3,.,.,-0.5,.,.
Nc1cc2c(cc1[N+](=O)[O-])OCCO2,1.1,-17.6,-3.4,1.9,-14.1,48.6*
O=C(COC(=O)COc1ccccc1)Nc1ncc([N+](=O)[O-])s1,-7.5,-20.2,.,19.9,2.0,43.0*
CC1(C(=O)NCc2cccc3ccccc23)CCN1Cc1ccccc1OC(F)F (centres undefined),16.5,.,.,1.1,.,.
CC(C)(C)c1ccc(NC(=O)COC(=O)c2ccc([N+](=O)[O-])s2)cc1,5.8,3.6,11.7,2.1,-3.5,34.4
O=C(Nc1ccc(F)cc1F)c1cc(-c2ccco2)on1,16.4,-21.0,1.2,9.0,34.9*,4.5
O=C(O)c1ccc(-n2c(/C=C/c3ccccc3)nc3ccccc3c2=O)cc1,34.8,3.5,-21.1,4.6,8.4,37.4*
Cc1ccc([N+](=O)[O-])cc1NC(=O)c1ccc(C(C)(C)C)cc1,53.5*,11.2,1.7,7.3,-3.9,15.1
CCCCCCCC/C=C\CCCCCCCC(=O)NCCc1ccc(O)c(O)c1,3.0,16.2,.,13.6,35.7*,7.6
Cn1cc(S(=O)(=O)N2CCc3ccccc32)cc1C(=O)NC(C)(C)C,-18.4,-9.6,-2.7,3.1,32.5*,7.4
CN(C)P(=O)(Nc1cccc2ccccc12)Nc1cccc2ccccc12,0.6,31.9,.,9.4,-8.2,59.1*
CCN(CC)c1ccc2c(Cl)c(Br)c(=O)oc2c1,.,89.9*,41.0*,.,80.8*,8.6
Cc1[nH]c2ccc(C(=O)OCCN(C)C)cc2c1C,-10.4,-4.4,-10.9,16.7,-8.4,15.0
Cc1cn([C@H]2C[C@H](O)[C@@H](/C=C/C(=O)NCCc3cccs3)O2)c(=O)[nH]c1=O,-3.8,.,.,0.6,.,.
O[C@@H](Cc1ccccc1)[C@@H](/C=C/c1ccccc1)N(Cc1ccccc1)Cc1ccccc1,0.2,.,.,-0.7,.,.
COc1cc(Nc2cc(C)n(-c3ccc(Cl)c(OC)c3)c(=O)c2)ccc1Cl,-13.2,.,.,-1.7,.,.
O=C(Nc1ccccn1)c1ccc(Cl)c(S(=O)(=O)N2CCc3ccccc32)c1,13.9,26.9,.,5.5,1.5,15.6
C=CC[C@]12C[C@@]3(O[C@H](C4CCCCC4)N=C3C[C@H](c3ccc(OC)cc3)[C@H]1C)N(Cc1ccncc1)C2=O,-51.3,.,.,-2.2,.,.
O=[N+]([O-])c1ccc2c(c1)CCCO[C@]21O[C@H](CCO)C[C@H](O)[C@H]1O,-6.2,.,.,-0.1,.,.
O=C(CSc1n[nH]c(-c2ccccc2)n1)c1ccc(O)c(O)c1,1.9,-19.6,20.5*,11.4,4.0,14.8
O=C(NC1CCCC1)C(c1ccccc1)N(Cc1ccc2c(c1)OCO2)C(=O)Cc1cccs1 (centres undefined),50.7*,-22.8,9.9,16.6,-1.2,58.8
Cc1ccc(-c2cc(N)n(Cc3ccc(Cl)cc3)n2)cc1,7.2,-11.5,-28.1,3.7,-11.5,25.8
SMILES,TAAR1 antag,OX1R antag-1,GPR7 antag,TAAR1 ag,CHO parental Ca,OX1R antag-2
CCNC(=O)C1(C)CCCN(C(=O)c2sc(-c3ccccc3)nc2C)C1 (centres undefined),-24.6,.,.,0.6,.,.
C=C(CN(C)C)C(=O)c1ccc(OC2OC(COC(C)=O)C(OC(C)=O)C(OC(C)=O)C2OC(C)=O)cc1 (centres undefined),60.1*,.,.,13.4,.,.
COC(=O)c1ccccc1S(=O)(=O)N(Cc1ccco1)Cc1cc2cc(OC)ccc2[nH]c1=O,-4.2,3.7,-8.8,8.3,-38.2,41.2*
COc1ccc(OC)c(CN2CCN(C(=O)c3cc(S(=O)(=O)N4CCOCC4)ccc3C)CC2)c1,0.8,.,.,11.0,.,.
CC1=C(C(=O)N(C(C)C)C(C)C)CC(CC(=O)NCc2cccc3ccccc23)C(=O)N1Cc1ccc(F)cc1 (centres undefined),13.4,.,.,2.2,.,.
O=C(Nc1nnc(-c2cccs2)o1)c1cc(-c2ccccc2)nc2ccccc12,-8.0,-5.3,-2.0,21.7,-5.1,46.2*
Nc1nc(Cl)cc(N2CCCC2)n1,-14.6,-15.8,-5.3,3.2,-1.8,9.7
NNC(=O)c1sccc1OCc1ccc(Cl)cc1Cl,12.7,-44.2,19.8*,9.0,-28.9,13.6
COc1ccccc1C=NNC(=O)NN=Cc1ccccc1OC,-2.8,.,.,-1.0,.,.
COc1ccc(CCNC(=O)CC(=O)N/N=C/c2ccc(C(=O)O)cc2)cc1OC,-10.2,-19.4,-1.3,2.0,-6.7,9.4
Cc1nc([N+](=O)[O-])cn1-c1nc2ccccn2c1[N+](=O)[O-],-4.5,-11.3,-2.7,1.9,-2.9,54.5*
C/C(=N\OCC(=O)Nc1ccc(F)c(F)c1F)c1cc2ccccc2o1,2.5,-0.7,2.5,-1.3,-15.3,65.0*
Cn1ccsc1=NC(=O)c1ccc([N+](=O)[O-])o1,-25.4,-1.8,-6.2,3.2,-2.9,105.2*
CCOc1ncccc1C(=O)Nc1nnc(C2CC2)s1,4.8,8.9,0.1,2.8,-11.9,73.9*
O=c1c(O)c(-c2cccs2)oc2ccccc12,27.2,18.7,-0.2,45.4*,49.0*,24.2
O=C(c1ccc(CS(=O)Cc2ccc(Cl)cc2)o1)N1CCN(c2ccccn2)CC1 (centres undefined),5.5,-34.1,-3.9,9.7,-17.9,16.3
Cc1nnc(SC(C)C(=O)Nc2ccc(Cl)cc2Cl)[nH]c1=O (centres undefined),-14.2,14.6,.,8.3,-13.6,7.1
CN(C(=O)CSc1ncnc2c(-c3cccs3)nsc12)C1CCCCC1,6.2,.,.,-1.2,.,.
COC(=O)c1cc(Nc2cc(C)c3ccc(O)cc3n2)cc(C(=O)OC)c1,23.3,-4.0,-3.5,1.5,7.9,16.4
COc1ccc2oc(=O)c(C(=O)NCc3ccc(F)cc3)cc2c1,-18.9,-20.8,-17.7,4.3,-4.9,17.3
O=C(NCc1nc2ccccc2[nH]1)C1=C[C@H](c2ccccc2)C[C@H](OCc2ccc(CO)cc2)O1,25.6,-27.9,-10.4,4.6,-22.5,13.2
